Assay results pooled from the literature.
Protocols differ between the studies behind these lines.
CDK7: Cyclin-dependent kinase 7 (CDK7, Homo sapiens, UniProt P50613)

C=CC(=O)N1CCC([C@@H]2CCNc3c(C(N)=O)c(-c4ccc(Oc5ccccc5)cc4)nn32)CC1
inhibition (CDK7; enzyme activity, inhibitor; 1 µM): 21%

C1=C/COCc2cc(ccc2OCCN2CCCC2)Nc2nccc(n2)-c2cccc(c2)COC/1
remaining binding (CDK7; binding; 0.1 µM): 21%

CN1CCN(C(=O)c2ccc(NC(=O)Nc3ccc(N(C)c4ccnc(Nc5ccc(CS(C)(=O)=O)cc5)n4)cc3)cc2)CC1
remaining binding (CDK7; binding, competition with immobilised ligand; 1 µM): 61%

C[C@]1(O)CCCN(c2nc(Nc3ccc(S(=O)(=O)N[C@H]4CC[C@H](CN5CCN(c6ccc(C7CCC(=O)NC7=O)cc6F)CC5)CC4)cc3Cl)ncc2C(F)(F)F)C1 (some centres unmarked)
remaining binding (CDK7; binding, competition with immobilised ligand; 1 µM): 100%

Cc1ccc(NC(=O)c2ccnc(C(F)(F)F)c2)cc1-c1cc(OCCO)nc(N2CCOCC2)c1
remaining binding (CDK7; binding, competition with immobilised ligand; 1 µM): 98%

C=CC(=O)N1CCC[C@@H](n2nc(-c3ccc(Oc4ccccc4)cc3)c3c(N)ncnc32)C1
inhibition (CDK7; enzyme activity, inhibitor; 1 µM): 28%

CCCCC(=O)Nc1ccc(-c2ccc3ncn(CCC)c(=O)c3c2)cn1
remaining binding (CDK7; binding, competition with immobilised ligand; 0.5 µM): 83%

COc1ccc2oc(-c3ccc4nc(N)oc4c3)c/c(=N\c3ccccc3NC(=O)CCN)c2c1
remaining binding (CDK7; binding; 1 µM): 97%

CC(C)S(=O)(=O)c1ccc2nccc(Nc3ccc4sc(C5CCCC5)nc4c3)c2c1
activity vs control (Cyclin-dependent kinase 7, with cyclin H (CDK7, Homo sapiens, UniProt P50613); enzyme activity, inhibitor; 1 µM): 106%

CNS(=O)(=O)c1ccc(Nc2ncc(C(F)(F)F)c(N3CCC[C@](C)(O)C3)n2)c(C)c1
remaining binding (CDK7; binding, competition with immobilised ligand; 1 µM): 83%

N#Cc1ccc(NC(=O)Nc2ccccc2)cc1
remaining binding (CDK7; cell-free assay, competition with immobilised ligand; 25 µM): 94%
